The term IC50 denotes the midpoint of a concentration-inhibition curve. What is called EC50 is the concentration needed to bring the measured effect to its halfway point.

For experiment [1], the system named is HL-60. Put plainly: Antiproliferative activity against human HL60 cells assessed as inhibition of [3H]thymidine incorporation after 4 days by liquid scintillation counter. It counts as functional, cell-based. Put shortly: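 HL-60 cells in log phase diluted to 10^5 cells/mL, preincubated 18 h, then exposed to samples in DMSO (final 0.1% v/v; DMSO-only controls) for 4 days. Cells then pulsed with [3H]thymidine (0.5 μCi/mL, 65 Ci/mmol) for 18 h at 37 °C, 5% CO2, harvested onto glass fiber filters, scintillation counted; incorporation per 10^6 cells as % of DMSO control. IC50 from 5–7 concentrations in duplicate.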
For orientation: Uptake of a labelled nucleoside into DNA is a usual measure of proliferation.

Experiment [2] has as its system HL-60. In words: Induction of cell differentiation in human HL60 cells assessed as superoxide anion production after 4 days by NBT reduction assay. It counts as functional, cell-based. The following applies: HL-60, 96 h. In outline:
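Cells diluted to 10^5/mL and recovered overnight were exposed 4 days to samples (0.1% v/v DMSO final). Cell suspension (10^6 cells) was mixed 1:1 with NBT 2 mg/mL plus TPA 1 μg/mL in PBS and held 1 h at 37 °C. Formazan-positive cells were counted microscopically among >200 cells. EC50 from 5–7 concentrations in duplicate; 1α,25-dihydroxyvitamin D3 served as reference.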

Experiment [3] deals with HL-60. In words: Cytotoxicity against human HL60 cells assessed as loss of membrane integrity after 4 days by trypan blue exclusion assay. The format is functional, cell-based. To be noted: HL-60, 96 h. Put shortly: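 After 18 h recovery at 10^5 cells/mL, HL-60 cells were treated 4 days with samples (final DMSO 0.1% v/v). Cells were mixed 1:4 with trypan blue (0.2% w/v in PBS), held at least 5 min at room temperature and counted by hemocytometer. Viability was taken from duplicate samples; IC50 from 5–7 concentrations in duplicate.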

In experiment [4] the test system is HL-60. Put plainly: Selectivity index, ratio of cytotoxic IC50 to antiproliferative IC50 for human HL60 cells. It counts as functional. Put shortly:
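Index = cytotoxic IC50 (trypan blue, 4-day HL-60 exposure) divided by antiproliferative IC50 ([3H]thymidine incorporation), each from dose–response with at least five points.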

Bounds are passed on as bounds.

On to `CC1=CC(=O)[C@@H](O)[C@]2(C)[C@H]3[C@]4(O)OC[C@]35[C@H]([C@@H](C)[C@H]4O)[C@@H](OC(=O)C(=O)O[C@H]3C(=O)O[C@@H]4C[C@H]6C(C)=CC(=O)[C@@H](O)[C@]6(C)[C@H]6[C@]7(O)OC[C@]64[C@@H]3[C@@H](C)[C@H]7O)C(=O)O[C@@H]5C[C@@H]12.O=C(O)C(=O)O`, for which the IC50 in the experiment with HL-60 [1] was determined as 500 nM; with HL-60 [3], 1800 nM. In addition, the EC50 with HL-60 [2] was greater than 1500 nM. Also, in the experiment on HL-60 [4], the “Ratio IC50” value is 3.6.
On the same counts, the results for `CC1=CC(=O)[C@@H](O)[C@]2(C)[C@H]3[C@]4(O)OC[C@]35[C@H]([C@@H](C)[C@H]4O)[C@@H](OC(=O)CC(C)(C)OP(=O)(O)O)C(=O)O[C@@H]5C[C@@H]12` are 700 nM, 4400 nM, 3000 nM and 6.5.
In the case of `CC1=CC(=O)[C@@H](O)[C@]2(C)[C@H]3[C@]4(O)OC[C@]35[C@H]([C@@H](C)[C@H]4O)[C@@H](OC(=O)CC(C)C)C(=O)O[C@@H]5C[C@@H]12`, the IC50 amounted to 1000 nM in the experiment with HL-60 [1] and 1500 nM with HL-60 [3]. Besides, the 50% effective concentration (EC50) in the experiment with HL-60 [2] is greater than 2000 nM. For the same molecule, in the experiment on HL-60 [4], the “Ratio IC50” value was found to be 1.5.
For `CC1=CC(=O)[C@@H](O)[C@]2(C)[C@H]3[C@]4(O)OC[C@]35[C@H]([C@@H](C)[C@H]4O)[C@@H](OC(=O)C3(CO)CC3)C(=O)O[C@@H]5C[C@@H]12` the same measures were 1000 nM, 2800 nM, 2000 nM and 2.9.
On to `CC1=CC(=O)[C@@H](O)[C@]2(C)[C@H]3[C@]4(O)OC[C@]35[C@H]([C@@H](C)[C@H]4O)[C@@H](OC(=O)[C@@H](C)CO)C(=O)O[C@@H]5C[C@@H]12`, for which the IC50 in the experiment on HL-60 [1] was 600 nM; with HL-60 [3], 2500 nM. For the same molecule, the EC50 in the experiment with HL-60 [2] worked out at 1900 nM. Also, in the experiment with HL-60 [4], the “Ratio IC50” value is 4.3.
On the same counts, the results for `CC1=CC(=O)[C@@H](O)[C@]2(C)[C@H]3[C@]4(O)OC[C@]35[C@H]([C@@H](C)[C@H]4O)[C@@H](OC(=O)C(C)(C)C(=O)O)C(=O)O[C@@H]5C[C@@H]12` are 3200 nM, greater than 7000 nM, greater than 7000 nM and greater than 2.2.
With `CC1=CC(=O)[C@@H](O)[C@]2(C)[C@H]3[C@]4(O)OC[C@]35[C@H]([C@@H](C)[C@H]4O)[C@@H](OC(=O)[C@H](C)CO)C(=O)O[C@@H]5C[C@@H]12`, the IC50 was 1500 nM in the experiment on HL-60 [1] and 6200 nM in the experiment on HL-60 [3]. In addition, the EC50 in the experiment on HL-60 [2] was greater than 6000 nM. Further, in the experiment with HL-60 [4], the “Ratio IC50” value was found to be 4.2.
Take `CC[C@](C)(O)C(=O)O[C@H]1C(=O)O[C@@H]2C[C@H]3C(C)=CC(=O)[C@@H](O)[C@]3(C)[C@H]3C4(O)OC[C@]32[C@@H]1[C@@H](C)[C@H]4O` (single isomer, unassigned) [GLAUCARUBINONE]: the 50% inhibitory concentration (IC50) in the experiment with HL-60 [1] turned out to be 500 nM; in the experiment with HL-60 [3] it was 1000 nM. Besides, the EC50 with HL-60 [2] was determined as 1800 nM. In the experiment with HL-60 [4], the “Ratio IC50” value turned out to be 2.1.
On the same counts, the results for `CC1=CC(=O)[C@@H](O)[C@]2(C)[C@H]3[C@]4(O)OC[C@]35[C@H]([C@@H](C)[C@H]4O)[C@@H](O)C(=O)O[C@@H]5C[C@@H]12` [GLAUCARUBOLONE] are 400 nM, 1300 nM, 1300 nM and 3.3.
Take `CC(=O)O[C@H]1C(=O)O[C@@H]2C[C@H]3C(C)=CC(=O)[C@@H](O)[C@]3(C)[C@H]3[C@]4(O)OC[C@]32[C@@H]1[C@@H](C)[C@H]4O` [HOLACANTHONE]: the IC50 in the experiment with HL-60 [1] came out at 200 nM; in the experiment with HL-60 [3], 500 nM. Moreover, the EC50 in the experiment with HL-60 [2] turned out to be 200 nM. In addition, the “Ratio IC50” value in the experiment with HL-60 [4] is given as 2.5.

Values taken from ChEMBL document CHEMBL1156387, “Novel esters of glaucarubolone as inducers of terminal differentiation of promyelocytic HL-60 cells and inhibitors of 7,12-dimethylbenz[a]anthracene-induced preneoplastic lesion formation in mouse mammary organ culture” (J Nat Prod, 2001).
